According to ChEMBL document CHEMBL6134900 (J Med Chem, 2025):
Active and inactive are the calls of the source. No cut-off for these calls is given here.

Key:
[1] = Toxicity in female athymic nude mouse xenografted with human NCI-H2030 cells harboring SMARCA4 mutant assessed as change in body weight at 5 mg/kg, po administered once daily via gavage for 17 days relative to control; assay type: organism-based; conditions: in vivo, 408 h, time 17 day
Method in brief: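 10 × 10^6 H2030 cells in PBS:Matrigel 1:1, 200 μL, injected subcutaneously into flanks of 6–8-week-old females. Randomized at mean tumor volume <200 mm3. Oral gavage once daily in 10% DMSO, 40% PEG300, 1% Tween-80, 49% saline. Caliper tumor volume and body weight monitored, mean ± SEM.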

[2] = biological target: Protein cereblon/SWI/SNF-related matrix-associated actin-dependent regulator of chromatin subfamily A member 2 (Homo sapiens, UniProt P51531+Q96SW2); assay: PROTAC activity at CRBN/SMARCA2 in human H322 cells harboring SMARCA4 mutant assessed as induction of SMARCA2 degradation at 1 uM in presence of pomalidomide by immunoblot analysis; assay type: cell-based
[3] = biological target: Transcriptional coactivator YAP1 (Homo sapiens) (UniProt P46937); assay: Induction of YAP1 phosphorylation at S127 residue in human H322 cells harboring SMARCA4 mutant at 1 uM incubated for 96 hrs by immunoblot analysis; assay type: cell-based; conditions: filed as activator
Sequence of Transcriptional coactivator YAP1 (Homo sapiens) (P46937 whole entry): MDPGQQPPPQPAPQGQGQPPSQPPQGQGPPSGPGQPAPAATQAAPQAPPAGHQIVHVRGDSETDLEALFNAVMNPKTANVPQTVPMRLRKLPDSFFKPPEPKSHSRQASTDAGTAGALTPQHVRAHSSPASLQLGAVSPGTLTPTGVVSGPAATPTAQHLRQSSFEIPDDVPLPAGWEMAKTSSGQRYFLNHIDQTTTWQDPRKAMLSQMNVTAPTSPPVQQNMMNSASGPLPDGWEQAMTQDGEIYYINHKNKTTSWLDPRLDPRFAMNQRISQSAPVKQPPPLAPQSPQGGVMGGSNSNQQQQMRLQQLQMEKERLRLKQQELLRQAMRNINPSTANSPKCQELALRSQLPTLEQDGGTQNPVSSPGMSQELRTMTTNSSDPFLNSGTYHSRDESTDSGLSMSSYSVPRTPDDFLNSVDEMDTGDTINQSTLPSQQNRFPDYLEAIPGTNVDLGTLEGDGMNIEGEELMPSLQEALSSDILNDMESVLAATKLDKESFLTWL

[4] = Drug metabolism in mouse liver microsomes assessed as Mono-oxygenation mediated M2 metabolite formation at 10 uM incubated for 60 mins by LC-UV-HRMS analysis; assay type: ADME, Microsome; conditions: 1 h
Method in brief: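 Compound at 10 μM incubated with mouse liver microsomes at 37 °C for 60 min. Metabolites detected by LC-UV-HRMS, structures proposed from MS and MS2 data, and each metabolite given as a percentage.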

[5] = Drug concentration in CRBN I391V mutant mouse plasma at 80 mg/kg, po administered once daily for 3 days and measured at 24 hrs post last dose; assay type: ADME, organism-based; conditions: time 3 day
Method in brief: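 Oral dosing once daily for 3 days: 5–80 mg/kg in C57BL/6 mice, 10–80 mg/kg in CrbnI391V mice. Euthanized 24 h after last dose. Plasma drug level measured. Spleen SMARCA2 by Western blot against actin loading control, relative to vehicle.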

[6] = In vivo PROTAC activity at CRBN I391V mutant/SMARCA2 in mouse assessed as SMARCA2 degradation in spleen at 10 to 80 mg/kg, po administered once daily for 3 days and measured at 24 hrs post last dose by Western blotting analysis relative to control; assay type: functional; conditions: dose 10-80 mg/kg, time 3 day
Method in brief: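 CrbnI391V mice given 10, 20, 40 or 80 mg/kg or vehicle orally once daily for 3 days. Euthanised 24 h after the last dose. Spleen SMARCA2 measured by Western blot with actin as loading control, relative to vehicle. Plasma drug level measured at the same time.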

[7] = In vivo PROTAC activity at CRBN/SMARCA2 in female athymic nude mouse xenografted with human NCI-H1568 cells harboring SMARCA4 mutant assessed as SMARCA2 degradation at 40 mg/kg, po administered once daily via gavage for 13 days by Western blotting analysis relative to control; assay type: functional; conditions: time 13 day
Method in brief: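 H1568 cells (2 × 10^6, PBS/Matrigel 1:1) implanted subcutaneously in the flank of female nude mice aged 6–8 weeks. Randomised at about 60 mm3 tumour volume. 40 mg/kg or vehicle given by oral gavage once daily for 13 days in 0.5% methylcellulose/Tween-80, sonicated. Tumours collected 24 h after dosing. SMARCA2 measured by Western blot against β-actin, relative to vehicle.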

Structure (SMILES)	Activity [1]	Activity [2]	Activity [3]	Drug metabolism [4]	concentration at 72 h [5]	Activity [6]	Activity [7]
Nc1nnc(-c2ccccc2O)cc1N1CCN(Cc2ccc(N3CCN(CCOc4cccc5c4C(=O)N(C4CCC(=O)NC4=O)C5=O)CC3)c(F)c2)CC1 (configuration not stated)	< 20%						
Nc1nnc(-c2ccccc2O)cc1N1CCN(Cc2ccc(N3CCC(CN4CCN(c5ccc6c(c5)C(=O)N(C5CCC(=O)NC5=O)C6=O)CC4)CC3)c(F)c2)CC1 (configuration not stated)		inactive	Active	metabolite_detected	2.45 µM	11%	50%
